Bioassay records deposited in PubChem by several laboratories.
Shown are actives, neighbours in structure and some others; about 3% of the full set was active somewhere.
Exocytosis inh = lytic granule exocytosis inhibition. TALL-104 LAMP-1 surface exposure, flow cytometry; cells stimulated with thapsigargin and PMA. inhibition, % at 10 µM. 360,000 compounds, 0.66% hits. AID 651702;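 active = inhibition above about 55%, limit read from the data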
MPTP inh = blocks calcium-induced mitochondrial swelling | isolated mouse mitochondria, Ca2+ swelling absorbance, 30 min | inhibition, % at 10 µM | 360,000 compounds, 1.4% hits | AID 602449;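 active = inhibition of 50% or more, scaled per plate between neutral and stimulator controls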;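 note: 0% = DMSO wells given calcium and 100% = 1 mM EGTA wells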
iPSC survival up = increases survival of single human iPS cells | hiPSC single-cell survival, ATPlite luminescence; 100% = ROCK inhibitor wells, 0% = DMSO | survival enhancement, % at 20 µM | 360,000 compounds, 0.044% hits | AID 602274; in the data active = survival enhancement above about 18%;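 note: cells exposed to compounds for 16 hours before the ATP read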
MIN6 prolif = inducers of beta-cell replication in MIN6 cells; MIN6 cells proliferation, ATPlite luminescence, 48 h; cells starved in 0.2% serum; 100% = growth in 10% serum; proliferation, % at 10 µM; 330,000 compounds, 0.29% hits;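 active = compounds whose signal lies at least 3.5 SD above the mean of all wells on their plate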;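 note: 0% = DMSO-treated cells in low-serum medium and 100% = 10% serum control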
Apaf-1 inh = blocks human Apaf-1 apoptosome activity | inhibition, % at 20 µM | 330,000 compounds, 0.71% hits | reconstituted apoptosome caspase-3 activity, DEVD-Rh110 fluorescence; active = inhibition of at least 40% at 20 µM;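 note: plate controls were DMSO wells for no effect and DEVD-CHO caspase inhibitor wells for full effect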
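System: Apoptosome proteins | Medium: Hepes pH 7.5 with detergent and BSA | Also added: Cytochrome c trigger plus (Z-DEVD)2-Rh110 caspase-3 substrate | Incubation: 30 min compound preincubation, 50 min activation, room temperature | Detection: Rhodamine 110 fluorescence at Ex 480/Em 540 nm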
UBC13 polyUb = inhibitors of human UBC13 polyubiquitin chain formation; AID 485273; inhibition, % at 20 µM; 330,000 compounds, 0.47% hits; P61088; TR-FRET; in the data active = inhibition above about 45%, passing the limit was not always enough
Rh123 counter = membrane potential counter-screen of mitochondrial pore inhibitors; 5,000 compounds, 78% hits; isolated mitochondria, Rhodamine 123 fluorescence; inhibition, % at 10 µM; AID 624504; shares compounds with MPTP inh; in the data active = inhibition above about 22%;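 note: 0% = DMSO vehicle and 100% = positive control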
* hit, by the source's call.

Screening CC1=NN(C(=O)c2ccc(Br)cc2)C(O)(C(F)(F)OC(F)(F)F)C1 (stereo not drawn) returned Exocytosis inh -2.8, MPTP inh 68.0*, iPSC survival up -0.5, MIN6 prolif -4.3, Apaf-1 inh 9.5, UBC13 polyUb -0.2 and Rh123 counter 77.8*.
For CC(C)(C)c1cccc(Cn2nnc3ccccc32)c1O the results were Exocytosis inh 28.0, MPTP inh 82.2*, iPSC survival up 4.7, MIN6 prolif -7.8, Apaf-1 inh 26.0, UBC13 polyUb 9.1 and Rh123 counter 96.7*.
Screening COC(=O)C1=C(C)NC(C)=C(C(=O)OC)C1c1ccc(-c2cccc([N+](=O)[O-])c2)o1 returned Exocytosis inh 16.1, MPTP inh 1.3, iPSC survival up 0.1, MIN6 prolif -3.0, Apaf-1 inh 10.9 and UBC13 polyUb -8.3.
COc1ccccc1CCNC(=O)c1cccc(S(=O)(=O)N2CCc3ccccc3C2)c1 was read as Exocytosis inh -5.4, MPTP inh -0.6, iPSC survival up -0.5, MIN6 prolif -4.7, Apaf-1 inh 18.7 and UBC13 polyUb 5.4.
COc1cc(NC(=O)CNc2cccc(S(=O)(=O)N3CCOCC3)c2)cc(OC)c1 was read as Exocytosis inh 1.4, MPTP inh -0.1, iPSC survival up 0.1, MIN6 prolif -2.5, Apaf-1 inh 6.2 and UBC13 polyUb 2.2.
`Cc1nn(-c2ccccc2)c2c1C(c1cccs1)C(C#N)=C(N)O2` (stereo not drawn) gave Exocytosis inh 0.5, MPTP inh 75.3*, iPSC survival up -1.4, MIN6 prolif 0.1, Apaf-1 inh -10.5, UBC13 polyUb -27.9 and Rh123 counter 7.2.
For CCOC(=O)c1ccc(NC(=O)c2cccc(S(=O)(=O)N3CCN(C(C)=O)CC3)c2)cc1 the results were Exocytosis inh -14.3, MPTP inh -0.4, iPSC survival up -0.8, MIN6 prolif -0.5, Apaf-1 inh -1.2 and UBC13 polyUb 1.1.
`CCCc1ccc(C(C)NC(=S)NCc2ccc(F)cc2)cc1` (stereo not drawn) gave Exocytosis inh -2.8, MPTP inh 64.0*, iPSC survival up -0.3, MIN6 prolif -7.7, Apaf-1 inh 24.8, UBC13 polyUb -5.9 and Rh123 counter 91.4*.
Screening CO[C@@H]1CN(C)C(=O)c2cc(NC(=O)NC3CCCCC3)ccc2OC[C@@H](C)N(CCc2ccccc2)C[C@@H]1C returned Exocytosis inh 8.7 and MPTP inh 1.1.
`COc1ccc(NC(=O)c2cc(-c3cc(C)cc(C)c3O)n[nH]2)cc1Cl` gave Exocytosis inh 9.1, MPTP inh 94.9*, iPSC survival up 8.6, MIN6 prolif -6.2, Apaf-1 inh 29.9, UBC13 polyUb -18.2 and Rh123 counter 63.2*.
For CCOc1ccc(C(C)NC(=S)NCc2ccc(Cl)cc2)cc1 (stereo not drawn) the results were Exocytosis inh 13.3, MPTP inh 60.2*, iPSC survival up -2.0, MIN6 prolif -6.3, Apaf-1 inh 11.0, UBC13 polyUb 17.6 and Rh123 counter 93.6*.
For CCCCC[C@@H]1CCCCC[C@@H](O)C[C@@H](O)[C@H](O)/C=C/C(=O)O1 the results were Exocytosis inh -4.3, MPTP inh 0.6 and iPSC survival up 0.3.
Screening CC(C)Cc1csc(NC(=O)c2ccc(F)cc2)c1C(=O)O returned Exocytosis inh -1.8, MPTP inh 53.1*, iPSC survival up -0.5, MIN6 prolif -2.9, Apaf-1 inh 13.9, UBC13 polyUb 4.8 and Rh123 counter 71.4*.
CN1CCN(C2=Cc3ccccc3Sc3cc(F)c(F)cc32)CC1 was read as Exocytosis inh 0.0, MPTP inh 92.7*, iPSC survival up -2.1, MIN6 prolif -3.4, Apaf-1 inh 4.4, UBC13 polyUb 9.4 and Rh123 counter -12.2.
O=C(Nc1ccc(Cl)cc1)Nc1csc([N+](=O)[O-])c1 was read as Exocytosis inh 1.3, MPTP inh 78.8*, iPSC survival up -0.5, MIN6 prolif -3.4, Apaf-1 inh 7.1, UBC13 polyUb 5.5 and Rh123 counter 78.4*.
`N#CNC(=Nc1cccc(F)c1)SCc1ccccc1F` gave Exocytosis inh 9.3, MPTP inh 77.3*, iPSC survival up 2.3, MIN6 prolif -5.9, Apaf-1 inh -8.3, UBC13 polyUb -7.1 and Rh123 counter 90.9*.
For Cc1ccc2nc(SCC(=O)N3CCCCC3)nc(=O)n2c1 the results were Exocytosis inh 5.3, MPTP inh -3.2, iPSC survival up 0.6, MIN6 prolif -4.5, Apaf-1 inh 12.1 and UBC13 polyUb -10.2.
Screening Cc1cc(C)c2ccc(Cl)cc2n1 returned Exocytosis inh -3.2, MPTP inh -0.1, iPSC survival up -0.8, MIN6 prolif -4.5, Apaf-1 inh -8.4 and UBC13 polyUb -9.5.
Cc1ccc(C)c(NC(=O)CSc2nc3nc(-c4cccs4)cc(C(F)(F)F)c3c(=O)[nH]2)c1 was read as Exocytosis inh -0.1, MPTP inh 76.9*, iPSC survival up 1.3, MIN6 prolif -5.6, Apaf-1 inh 12.3, UBC13 polyUb 10.9 and Rh123 counter 61.0*.
For OCCNc1ncnc2c1sc1nc(N3CCOCC3)c3c(c12)CCC3 the results were Exocytosis inh 2.7, MPTP inh -0.3, iPSC survival up 0.0, MIN6 prolif 0.7, Apaf-1 inh 4.1 and UBC13 polyUb 12.5.
For CC(=O)c1ccc(-c2cnc3c(NC=O)cc(-c4cnn(C)c4)cn23)cc1 the results were Exocytosis inh 3.2, MPTP inh 1.1 and iPSC survival up -1.7.
Screening Cn1ncc(SCc2ccccc2)c(Cl)c1=O returned Exocytosis inh -5.6, MPTP inh 57.9*, iPSC survival up 1.3, MIN6 prolif 0.4, Apaf-1 inh -9.7, UBC13 polyUb 2.1 and Rh123 counter 21.7*.
For Cc1cc(OCC(=O)Nc2ccncc2)cc(C)c1Cl the results were Exocytosis inh -6.8, MPTP inh 93.5*, iPSC survival up 0.1, MIN6 prolif -4.0, Apaf-1 inh -2.5, UBC13 polyUb 3.5 and Rh123 counter 84.0*.
C/C(=N\NS(=O)(=O)c1ccccc1)c1cc(Cl)cc(Cl)c1O was read as Exocytosis inh 1.8, MPTP inh 61.9*, iPSC survival up -0.5, MIN6 prolif -4.7, Apaf-1 inh -7.6, UBC13 polyUb 2.7 and Rh123 counter 75.2*.
Screening Cc1ccc(-c2noc(C3CCCN(C(=O)c4ccc(C(C)(C)C)cc4)C3)n2)o1 (stereo not drawn) returned Exocytosis inh 8.9, MPTP inh 61.1*, iPSC survival up -0.6, MIN6 prolif 0.0, Apaf-1 inh 28.3, UBC13 polyUb -1.7 and Rh123 counter 39.0*.
Screening COc1cccc(CNc2nc3cc(-c4ccc(OC)cc4C)sc3c(=O)n2C)c1 returned Exocytosis inh 6.4, MPTP inh -0.9 and iPSC survival up 0.2.
